Here are results for 15 compounds from ChEMBL document CHEMBL1144182, “Antimicrobial and cytotoxic arylazoenamines. Part III: antiviral activity of selected classes of arylazoenamines” (Bioorg Med Chem, 2008).

Molecules are shown by their SMILES. Activity calls are given as the source filed them. How the calls were made is not given here. Some results are limits rather than exact numbers.

Data set [1] deals with Respiratory syncytial virus. As to the kind of experiment: Antiviral activity against RSV infected in Vero76 cells assessed as reduction in virus plaque formation after 4 days by MTT assay. It counts as functional, organism-based. As to conditions: human respiratory syncytial virus, Vero 76, 96 h. (Formazan colour is commonly taken as a measure of viable cells.)
Data set [2] can be described thus: Cytotoxicity against mock-infected MDBK cells assessed as reduction in cell viability after 96 hrs by MTT assay. In kind it is cell-based, Bos taurus. As to conditions: cattle. In short, it runs like this: (§1)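 Cytotoxicity run in parallel with the antiviral assays. MDBK seeded at 6 × 10^5 and BHK at 1 × 10^6 cells/mL in maintenance medium with or without serial compound dilutions. Incubated 48–96 h at 37 °C, 5% CO2, then viability read by MTT. CC50 is the concentration reducing mock-infected cell viability by 50%.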

In data set [3] the test system is Bovine viral diarrhea virus 1. Description: Antiviral activity against BVDV infected in MDBK cells assessed as protection against virus-induced cytopathogenicity after 4 days by MTT assay. It counts as functional, organism-based. As to conditions: Bovine viral diarrhea virus isolates and strains, 96 h. In short, it runs like this: (§2)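 MDBK (BVDV) or BHK-21 (YFV) cells were seeded at 3 × 10^4 or 5 × 10^4 cells/well respectively and grown overnight to confluent monolayers at 37 °C in 5% CO2. Monolayers were infected at m.o.i. 0.01 in serum-free medium. After 1 h, MEM Earle's with 1% FCS was added, with or without serial compound dilutions. After 3–4 days at 37 °C, viability was read by MTT. EC50 was taken as 50% protection from virus-induced cytopathogenicity.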
A general note: Protection from cytopathic effect is a common read-out in antiviral testing.

Data set [4] concerns Human immunodeficiency virus 1. As to the kind of experiment: Antiviral activity against HIV1 infected in MT4 cells assessed as virus-induced cytopathogenicity after 4 days. It counts as functional, organism-based.
The test system of another data set is Vaccinia virus. Description: Antiviral activity against VV infected in Vero76 cells assessed as reduction in virus plaque formation after 4 days by MTT assay. As to conditions: Orthopoxvirus vaccinia; Vero 76. It counts as functional, organism-based.
The nature of data set [5]: Cytotoxicity against mock-infected african green monkey Vero76 cells assessed as reduction in cell viability after 96 hrs by MTT assay. In kind it is cell-based, Vero. To be noted: chlorocebus sabaeus.
The test system of the next data set is Poliovirus 1. Description: Antiviral activity against Sb1 virus infected in Vero76 cells assessed as reduction in virus plaque formation after 4 days by MTT assay. It counts as functional, organism-based. As to conditions: Enterovirus C, Sabin, Vero 76, 96 h.
Data set [6] is described as follows: Cytotoxicity against mock-infected human MT4 cells assessed as reduction in cell viability after 96 hrs by MTT assay. It counts as cell-based. In short, it runs like this: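 Exponentially growing MT-4 cells seeded at 1 × 10^5 cells/mL in RPMI-1640 with 10% FCS, penicillin and streptomycin, with or without serial compound dilutions. Incubated at 37 °C, 5% CO2; viability read by MTT after 96 h. CC50 is the concentration reducing mock-infected cell viability by 50%.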

The nature of data set [7]: Cytotoxicity against mock-infected BHK cells assessed as reduction in cell viability after 96 hrs by MTT assay. To be noted: hamster. It counts as cell-based, Mesocricetus auratus. The essentials: as §1
In the next data set the test system is Yellow fever virus. As to the kind of experiment: Antiviral activity against YFV infected in BHK21 cells assessed as protection against virus-induced cytopathogenicity after 4 days by MTT assay. In kind it is functional, organism-based. As to conditions: BHK-21, 96 h. The essentials: as §2
The subject of a further data set is Coxsackievirus B2. Description: Antiviral activity against CVB2 infected in Vero76 cells assessed as reduction in virus plaque formation after 4 days by MTT assay. As to conditions: Enterovirus B, Vero 76, 96 h. In kind it is functional, organism-based.
In data set [8] the test system is Vesicular stomatitis virus. As to the kind of experiment: Antiviral activity against VSV infected in Vero76 cells assessed as reduction in virus plaque formation after 4 days by MTT assay. In kind it is functional, organism-based. To be noted: Vero 76.

For orientation: EC50 means the concentration at which the effect is half-maximal. As a reminder, the CC50 is the concentration at which the toxic effect on the cells reaches its halfway point. As for `C(=C\N1CCCC1)/N=N/c1ccccc1`, the EC50 in data set [1] is 30 µM; in [3] it was over 63 µM; in the data set with Poliovirus 1, over 70 µM; in the data set with Yellow fever virus it was over 82 µM; with Coxsackievirus B2, 4 µM. The CC50 at 96 h came to 63 µM in data set [2], 70 µM in data set [5], 8 µM in data set [6] and 82 µM in data set [7]. In addition, the result (in data set [4]; in the data set with Vaccinia virus; in data set [8]) was inactive.
With `CN1CCC/C1=C\N=N\c1ccc(Br)cc1`, the half-maximal effective concentration (EC50) in data set [1] was 20 µM; in data set [3], 11 µM; with Poliovirus 1, over 100 µM; in the data set on Yellow fever virus, over 100 µM; in the data set with Coxsackievirus B2, 36 µM. Moreover, the CC50 at 96 h in data set [2] was over 100 µM; in data set [5], over 100 µM; in [6], 23 µM; in data set [7] it was over 100 µM. For the same compound, the outcome (in [4]; with Vaccinia virus; in data set [8]) was inactive.
Turning to `CCOC(=O)c1ccc(/N=N/C=C/N2CCCC2)cc1`, the 50% effective concentration (EC50) is over 100 µM in data set [1]; over 100 µM in data set [3]; over 100 µM in the data set on Poliovirus 1; over 100 µM in the data set with Yellow fever virus; 50 µM in the data set on Coxsackievirus B2. Besides, the 50% cytotoxic concentration (CC50) at 96 h was 100 µM in data set [2], over 100 µM in [5], 26 µM in data set [6] and over 100 µM in data set [7]. The result (in data set [4]; in the data set on Vaccinia virus; in data set [8]) was inactive.
As to `Clc1cccc(/N=N\C2=C3CCCCN3CCC2)c1`, the EC50 in data set [1] is 18 µM; in data set [3], over 20 µM; in the data set on Poliovirus 1, over 60 µM; in the data set with Yellow fever virus, over 46 µM; in the data set on Coxsackievirus B2, 22 µM. Besides, the cytotoxic concentration (CC50) at 96 h in [2] worked out at 20 µM; in data set [5], 60 µM; in [6] it was 16 µM; in data set [7] it was 46 µM. Moreover, the result (in [4]; in the data set on Vaccinia virus; in [8]) was inactive.
In the case of `CN1CCC/C1=C\N=N\c1ccc(Br)c(C(F)(F)F)c1`, the half-maximal effective concentration (EC50) in data set [1] is over 100 µM; in data set [3] it was 46 µM; with Poliovirus 1 it was 60 µM; in the data set with Yellow fever virus, over 100 µM; in the data set on Coxsackievirus B2 it was 100 µM. The CC50 at 96 h in [2] was over 100 µM; in data set [5], at least 100 µM; in data set [6], 24 µM; in data set [7], over 100 µM. The result (in data set [4]; in the data set on Vaccinia virus; in data set [8]) was inactive.
`C(=C\N1CCN(c2ncccn2)CC1)/N=N/c1ccccc1`: the 50% effective concentration (EC50) was 5 µM in data set [1]; over 10 µM in [3]; over 55 µM with Poliovirus 1; over 100 µM in the data set with Yellow fever virus; 0.9 µM in the data set on Coxsackievirus B2. For the same compound, the CC50 at 96 h in [2] is 10 µM; in [5], 55 µM; in data set [6], 17 µM; in data set [7] it was 100 µM. Further, the outcome (in data set [4]; in the data set on Vaccinia virus; in [8]) was inactive.
In the case of `C(/N=N/c1ccccc1)=C1/CCCN1Cc1ccccc1`, the half-maximal effective concentration (EC50) in data set [1] is 30 µM; in data set [3], over 74 µM; in the data set with Poliovirus 1, over 87 µM; in the data set with Yellow fever virus, over 31 µM; in the data set on Coxsackievirus B2 it was 16 µM. The 50% cytotoxic concentration (CC50) at 96 h was determined as 74 µM in data set [2], 87 µM in data set [5], 22 µM in [6] and 31 µM in data set [7]. The outcome (in data set [4]; with Vaccinia virus; in data set [8]) was inactive.
For `FC(F)(F)c1cccc(N2CCN(/C=C/N=N/c3ccccc3)CC2)c1`, the EC50 was 4 µM in data set [1]; over 9 µM in data set [3]; over 11 µM in the data set on Poliovirus 1; 9 µM in the data set on Yellow fever virus; over 11 µM in the data set on Coxsackievirus B2. For the same compound, the CC50 at 96 h in [2] was determined as 9 µM; in data set [5], 11 µM; in data set [6] it was 30 µM; in [7] it was 43 µM. In addition, the outcome (in data set [4]; in the data set with Vaccinia virus; in data set [8]) was inactive.
On to `CN1C=C(/N=N/c2ccc([N+](=O)[O-])cc2)CCC1`, for which the EC50 is over 100 µM in data set [1]; 11 µM in [3]; over 100 µM with Poliovirus 1; over 100 µM in the data set on Yellow fever virus; over 100 µM in the data set on Coxsackievirus B2. The cytotoxic concentration (CC50) at 96 h was 62 µM in data set [2], over 100 µM in [5], over 100 µM in [6] and over 100 µM in [7]. In addition, the outcome (in data set [4]; in the data set with Vaccinia virus; in data set [8]) was inactive.
As to `Fc1ccc(N2CCN(/C=C/N=N/c3ccccc3)CC2)cc1`, the concentration giving a half-maximal response (EC50) in [1] was 9 µM; in data set [3], over 13 µM; in the data set with Poliovirus 1 it was over 35 µM; with Yellow fever virus, 20 µM; in the data set with Coxsackievirus B2 it was 5 µM. Besides, the CC50 at 96 h in [2] is 13 µM; in data set [5] it was 35 µM; in [6] it was 17 µM; in data set [7], 50 µM. The outcome (in data set [4]; in the data set on Vaccinia virus; in data set [8]) was inactive.
Turning to `Brc1cccc(/N=N\C2=C3CCCCN3CCC2)c1`, the EC50 was over 100 µM in data set [1]; over 10 µM in data set [3]; over 100 µM in the data set on Poliovirus 1; over 49 µM with Yellow fever virus; 18 µM in the data set with Coxsackievirus B2. Moreover, the half-maximal cytotoxic concentration (CC50) at 96 h was 10 µM in [2], over 100 µM in [5], 9 µM in data set [6] and 49 µM in data set [7]. For the same compound, the outcome (in data set [4]; in the data set on Vaccinia virus; in data set [8]) was inactive.
As for `CCOC(=O)N1CCN(/C=C/N=N/c2ccccc2)CC1`, the half-maximal effective concentration (EC50) in [1] was 4 µM; in data set [3] it was over 13 µM; with Poliovirus 1 it was over 30 µM; in the data set on Yellow fever virus it was over 100 µM; in the data set on Coxsackievirus B2, 12 µM. In addition, the CC50 at 96 h was 13 µM in [2], 30 µM in [5], 17 µM in data set [6] and over 100 µM in [7]. The result (in data set [4]; in the data set with Vaccinia virus; in data set [8]) was inactive.
`FC(F)(F)c1cc(/N=N\C2=C3CCCCN3CCC2)ccc1Cl`: the EC50 in data set [1] was over 100 µM; in data set [3] it was over 35 µM; with Poliovirus 1 it was over 100 µM; in the data set with Yellow fever virus, over 41 µM; in the data set with Coxsackievirus B2, 64 µM. Moreover, the CC50 at 96 h was 35 µM in data set [2], over 100 µM in [5], 19 µM in data set [6] and 41 µM in data set [7]. The result (in data set [4]; in the data set on Vaccinia virus; in [8]) was inactive.
For the compound `CN1C=C(/N=N/c2ccc(Cl)c([N+](=O)[O-])c2)CCC1`, the EC50 in data set [1] is over 100 µM; in data set [3] it was over 61 µM; with Poliovirus 1, over 100 µM; in the data set with Yellow fever virus it was over 100 µM; with Coxsackievirus B2, over 100 µM. For the same compound, the half-maximal cytotoxic concentration (CC50) at 96 h in data set [2] was 61 µM; in data set [5] it was over 100 µM; in data set [6], 71 µM; in [7], over 100 µM. In addition, the outcome (in [4]; with Vaccinia virus; in [8]) was inactive.
As for `C(=C\N1CCCCC1)/N=N/c1ccccc1`, the EC50 was over 15 µM in data set [1]; over 7 µM in data set [3]; over 15 µM with Poliovirus 1; 23 µM in the data set with Yellow fever virus; 7 µM with Coxsackievirus B2. The CC50 at 96 h is 7 µM in data set [2], 15 µM in data set [5], 2 µM in data set [6] and 67 µM in data set [7]. The result (in data set [4]; in the data set on Vaccinia virus; in data set [8]) was inactive.
